These results are taken from ChEMBL document CHEMBL1142300, “4-Aminopyrimidine tetrahydronaphthols: a series of novel vanilloid receptor-1 antagonists with improved solubility properties” (Bioorg Med Chem Lett, 2008).

Structures are written as SMILES. ≈ marks a conversion by molar mass, not a printed value. A value given as a limit tells only on which side of the number the result lay.

In series [1] the target is Transient receptor potential cation channel subfamily V member 1 (Homo sapiens, UniProt Q8NER1). In words: Antagonist activity at human TRPV1 expressed in CHO cells assessed as inhibition of capsaicin-induced calcium mobilization. The class given is functional, cell-based. The method in brief:
(§1)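 Inhibition of capsaicin-evoked 45Ca2+ uptake into CHO cells stably expressing human or rat TRPV1; IC50 taken as mean of at least three measurements ± SEM. Compounds were also run separately for agonist activity.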
In general terms: Calcium flux is commonly read through the fluorescence of an indicator in the cells.

A short description of series [2]: Solubility in simulated intestinal fluid at pH 6.8. The class given is physicochemical. The method in brief: (§2)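 Thermodynamic solubility determined on a high-throughput automated platform in three aqueous media: 0.01 N HCl, phosphate-buffered saline pH 7.4, and simulated intestinal fluid pH 6.8.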
A further series deals with Rattus norvegicus. Kind of series: (§3) Half life in iv dosed rat. The format is ADME, organism-based. As to conditions: in vivo.
Series [3] can be described thus: Solubility in phosphate buffered saline at pH 7.4. The format is physicochemical. The method in brief: as §2
A short description of series [4]: Solubility in aqueous 0.01 N HCL. The class given is physicochemical. The method in brief: as §2
Series [5] deals with Transient receptor potential cation channel subfamily V member 1 (Rattus norvegicus, UniProt O35433). Kind of series: Antagonist activity at rat TRPV1 expressed in CHO cells assessed as inhibition of capsaicin-induced calcium mobilization. The class given is functional, cell-based. A digest of the protocol:
as §1

Series [6] is described as follows: Clearance in iv dosed rat. The class given is ADME, organism-based. Particulars: in vivo.
Series [7] can be described thus: Bioavailability in rat at 5 mg/kg, po. The format is ADME, organism-based. Particulars: in vivo.
The nature of series [8]: as §3. As to conditions: in vivo. The format is ADME, organism-based.
Series [9] can be described thus: AUC in rat at 5 mg/kg, po. The class given is ADME, organism-based. Also on record: dose 5 mg/kg, route oral. As to conditions: plasma.
The nature of series [10]: AUC in rat at 3 mg/kg, po. More on the design: dose 3 mg/kg, route oral. The class given is ADME, organism-based. Particulars: plasma.
Where [11] appears, read: simulated intestinal fluid, read-out: Solubility.
[12] abbreviates: aqueous 0.01 N HCl, read-out: Solubility.

Chain of Transient receptor potential cation channel subfamily V member 1 (Rattus norvegicus, UniProt O35433) (O35433 whole entry): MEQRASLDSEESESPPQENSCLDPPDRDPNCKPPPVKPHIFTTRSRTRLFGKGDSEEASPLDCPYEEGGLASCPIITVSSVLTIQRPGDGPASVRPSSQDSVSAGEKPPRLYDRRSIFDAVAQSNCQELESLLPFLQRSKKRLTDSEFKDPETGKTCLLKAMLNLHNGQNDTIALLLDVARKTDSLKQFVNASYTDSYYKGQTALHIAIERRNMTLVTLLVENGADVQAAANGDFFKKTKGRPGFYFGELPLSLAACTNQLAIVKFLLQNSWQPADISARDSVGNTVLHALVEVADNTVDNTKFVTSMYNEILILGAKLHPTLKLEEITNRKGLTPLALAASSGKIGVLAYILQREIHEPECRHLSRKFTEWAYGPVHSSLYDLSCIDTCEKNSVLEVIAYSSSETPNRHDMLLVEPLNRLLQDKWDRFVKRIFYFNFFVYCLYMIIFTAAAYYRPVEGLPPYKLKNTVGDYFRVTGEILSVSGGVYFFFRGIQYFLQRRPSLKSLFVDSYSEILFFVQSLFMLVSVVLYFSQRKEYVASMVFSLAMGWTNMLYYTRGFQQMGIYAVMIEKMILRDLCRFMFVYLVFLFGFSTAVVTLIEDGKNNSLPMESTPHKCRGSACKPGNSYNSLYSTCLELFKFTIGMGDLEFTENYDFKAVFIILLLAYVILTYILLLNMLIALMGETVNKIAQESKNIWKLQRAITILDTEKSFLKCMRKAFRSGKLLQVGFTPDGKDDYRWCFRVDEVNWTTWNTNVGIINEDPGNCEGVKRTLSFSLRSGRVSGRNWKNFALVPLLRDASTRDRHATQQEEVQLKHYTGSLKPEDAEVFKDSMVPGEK
Chain of Transient receptor potential cation channel subfamily V member 1 (Homo sapiens, UniProt Q8NER1) (Q8NER1 whole entry): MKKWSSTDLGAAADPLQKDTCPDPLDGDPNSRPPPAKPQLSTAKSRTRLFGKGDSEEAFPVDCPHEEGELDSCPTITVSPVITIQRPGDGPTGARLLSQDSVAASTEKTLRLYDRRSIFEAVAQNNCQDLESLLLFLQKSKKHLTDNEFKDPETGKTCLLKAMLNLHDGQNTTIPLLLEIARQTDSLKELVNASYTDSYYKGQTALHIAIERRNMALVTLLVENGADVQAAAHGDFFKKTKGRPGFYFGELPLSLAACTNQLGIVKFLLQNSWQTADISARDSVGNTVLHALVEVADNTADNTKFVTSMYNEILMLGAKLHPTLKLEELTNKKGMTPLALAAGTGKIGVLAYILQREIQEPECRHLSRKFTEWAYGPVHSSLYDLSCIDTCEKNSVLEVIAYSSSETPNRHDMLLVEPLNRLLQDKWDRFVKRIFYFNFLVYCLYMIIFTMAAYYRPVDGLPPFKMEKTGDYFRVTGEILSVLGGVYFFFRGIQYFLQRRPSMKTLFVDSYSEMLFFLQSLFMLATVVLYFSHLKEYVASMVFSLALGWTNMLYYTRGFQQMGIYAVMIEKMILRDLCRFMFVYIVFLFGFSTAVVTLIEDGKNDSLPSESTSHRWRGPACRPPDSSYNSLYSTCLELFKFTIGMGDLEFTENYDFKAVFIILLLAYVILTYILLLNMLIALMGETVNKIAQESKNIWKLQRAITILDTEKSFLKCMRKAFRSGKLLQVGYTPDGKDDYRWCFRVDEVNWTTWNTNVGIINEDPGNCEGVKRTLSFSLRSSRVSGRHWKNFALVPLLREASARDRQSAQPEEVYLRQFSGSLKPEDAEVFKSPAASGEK

What is called IC50 is the point on the concentration scale where inhibition reaches its midpoint. As usually defined, the Solubility is how much of the substance goes into solution per volume. In the case of `OC1CCc2cccc(Nc3cc(-c4ccc(C(F)(F)F)cc4)ncn3)c2C1` (single isomer, unassigned; (+)), the figures for the IC50 in series [1] and in series [5] were 0.58 nM and 5.7 nM, respectively. Also, the Solubility in [2] (simulated gi fluid) was 60 µg/mL (≈ 156 µM); in [3] (buffer), 5.6 µg/mL (≈ 14.5 µM); in [4] (buffer), 180 µg/mL (≈ 467 µM). Moreover, the t1/2 in the series with Rattus norvegicus was 1.2 h.

For orientation: clearance means the volume of plasma or blood freed of the substance per unit of time. A low value points to inefficient removal. Usually bioavailability stands for dose-corrected exposure relative to a reference, in per cent. Broadly, the half-life is the time in which the quantity being followed falls by half. As usually defined, the AUC is the area under the concentration-time curve, a measure of exposure. A lower AUC goes with low exposure. As for `OC1CCc2c(Br)ccc(Nc3cc(-c4ccc(C(F)(F)F)cc4)ncn3)c2C1` (centres undefined), the clearance in series [6] is 6.5 mL/min/kg. Also, the values for the IC50 in series [1] and in [5] were 2.1 nM and 9.6 nM, respectively. For the same compound, the Solubility in series [2] (setting [11]) was 73 µg/mL (≈ 157 µM); in series [3] (phosphate buffered saline, read-out: Solubility), 7.7 µg/mL (≈ 16.6 µM); in [4] (setting [12]) it was 7.2 µg/mL (≈ 15.5 µM). Besides, in [7], the bioavailability was found to be 60%. The half-life in series [8] is 5.5 h. In [9], this compound gave an AUC of 7600 ng·h/mL.

Take `OC1CCc2cccc(Nc3cc(-c4ccc(C(F)(F)F)cc4)ncn3)c2C1` (stereo in doubt; 4): the values for the IC50 in [1] and in series [5] were 0.65 nM and 3.1 nM, respectively. In addition, the Solubility stood at 23 µg/mL (≈ 59.7 µM) in series [3] (buffer) and 190 µg/mL (≈ 493 µM) in series [4] (buffer).

`CC(=O)Nc1nc2c(Oc3cc(-c4ccc(C(F)(F)F)cc4)ncn3)cccc2s1` [AMG-517]: the Solubility is 0.66 µg/mL (≈ 1.53 µM) in [2] (simulated gi fluid), below 0.1 µg/mL in series [3] (buffer) and below 0.1 µg/mL in series [4] (buffer). The AUC in series [10] worked out at 5300 ng·h/mL.

For `OC1CCc2cccc(Nc3cc(-c4ccc(C(F)(F)F)cc4)ncn3)c2C1` (single isomer, unassigned; (-)), in series [6], the clearance was 96.7 mL/min/kg. Besides, the IC50 in series [1] is 0.62 nM; in series [5], 5.5 nM. Also, the Solubility in series [2] (setting [11]) was 85 µg/mL (≈ 221 µM); in series [3] (buffer) it was 9.1 µg/mL (≈ 23.6 µM); in series [4] (setting [12]), 160 µg/mL (≈ 415 µM). In addition, the half-life in series [8] was 0.9 h.

Take `OC1CCc2c(Cl)ccc(Nc3cc(-c4ccc(C(F)(F)F)cc4)ncn3)c2C1` (centres undefined): the bioavailability in series [7] was 34%. This compound gave an exposure (AUC) in [9] of 3400 ng·h/mL.

Consider `CSc1cccc(NC(=O)Nc2cccc3ccc(O)cc23)c1`, for which the IC50 in [1] is 13 nM; in series [5], 35 nM.
